Source: ChEMBL document CHEMBL1250520, “Antitumor agents. 280. Multidrug resistance-selective desmosdumotin B analogues” (2010)
The source made the active and inactive calls. No cut-off for these calls is given here.

Key:
[1] = Selectivity ratio of ED50 for human KB cells to ED50 for human KBVIN cells; type: functional
Procedure, shortened: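 Ratio of KB ED50 to KB-VIN ED50. Both values come from a 3-day sulforhodamine B assay with absorbance read at 562 nm. Cells were seeded at 1500–7500 per well and dosed from DMSO-diluted stock. Each ED50 is the mean of at least three independent determinations.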

[2] = Anticancer activity against human KBVIN cells after 3 days by SRB assay; type: functional; settings: 72 h, read-out: ED50 (the source's name)
Procedure, shortened: (§1)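 Cells seeded at 1500–7500 per well, compounds added from DMSO-diluted stock, grown 3 days in RPMI-1640 with 25mM HEPES, 0.25% sodium bicarbonate, 10% FBS and kanamycin. Attached cells fixed in cold 50% TCA, stained with 0.4% sulforhodamine B, absorbance read at 562 nm after dye solubilization. ED50 is the 50% growth-reduction concentration, averaged from at least three independent determinations.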

KB = assay: Anticancer activity against human KB cells after 3 days by SRB assay; type: functional; settings: 72 h, read-out: ED50 (the source's name); procedure, shortened: as §1
[3] = Anticancer activity against human Hep3B cells after 3 days by SRB assay; type: functional, Hep 3B2; settings: 72 h
[4] = Anticancer activity against vincristine-resistant human Hep3B cells after 3 days by SRB assay; type: functional, Hep 3B2; settings: 72 h
KBVIN = assay: Inhibition of Pgp efflux pump in human KBVIN cells by calcein AM assay; type: cell-based
Procedure, shortened: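 KB-VIN cells, 10,000 per well, were grown 24 h in RPMI-1640 with 5% FBS. They were preincubated with compounds for 30 min at 37°C, then given fresh medium with 1 µM calcein-AM plus compounds for 30 min at 37°C in the dark. After cold PBS wash and hypotonic Tris-HCl lysis, fluorescence was read at Ex 494/Em 517 nm. Data pooled from two or more independent experiments.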

Hep 3B2 = assay: Selectivity ratio of GI50 for human Hep3B cells to ED50 vincristine-resistant Hep3B cells; type: functional

Row | SMILES | EC50 (KB) | Ratio ED50 [1] | EC50 [2] | GI50 [3] | GI50 [4] | inhibition (KBVIN) | RatioGI50 (Hep 3B2)
1 | CCCOc1ccc(-c2cc(=O)c3c(o2)C(CC)(CC)C(=O)C(CC)=C3O)cc1 | > 50.5 µM | >2 | 29.2 µM |  |  |  | 
2 | CCC1=C(O)c2c(oc(-c3cccc(OC)c3OC)cc2=O)C(CC)(CC)C1=O | 35.2 µM | 9 | 4.02 µM |  |  |  | 
3 | CC(=O)O[C@H]1C(=O)[C@@]2(C)[C@H]([C@H](OC(=O)c3ccccc3)[C@]3(O)C[C@H](OC(=O)[C@H](O)[C@@H](NC(=O)c4ccccc4)c4ccccc4)C(C)=C1C3(C)C)[C@]1(OC(C)=O)CO[C@@H]1C[C@@H]2O [PACLITAXEL] |  |  |  | 0.0004 µM | 16.2 µM |  | 
4 | CCC1=C(O)c2c(oc(-c3ccc(CBr)cc3)cc2=O)C(CC)(CC)C1=O | > 46.5 µM | >2 | 27.9 µM |  |  |  | 
5 | CCC1=C(O)c2c(oc(-c3ccc(OC)c(F)c3)cc2=O)C(CC)(CC)C1=O | 26.7 µM | 250 | 0.1 µM |  |  |  | 
6 | CCC1=C(O)c2c(oc(-c3ccc(SC)cc3)cc2=O)C(CC)(CC)C1=O | > 52.1 µM | >38 | 1.38 µM |  |  |  | 
7 | CCC1=C(O)c2c(oc(-c3ccc(COC)cc3)cc2=O)C(CC)(CC)C1=O | > 52.4 µM | 15 | 3.4 µM |  |  |  | 
8 | CCC1=C(O)c2c(oc(-c3ccccc3OC)cc2=O)C(CC)(CC)C1=O | 40.8 µM | 13 | 3.26 µM |  |  |  | 
9 | CCOc1cccc(-c2cc(=O)c3c(o2)C(CC)(CC)C(=O)C(CC)=C3O)c1OCC | 44.6 µM | 1.4 | 31.7 µM |  |  |  | 
10 | CCC1=C(O)c2c(oc(-c3ccc(C)c(F)c3)cc2=O)C(CC)(CC)C1=O | 28.1 µM | 10 | 2.95 µM |  |  |  | 
11 | CCC1=C(O)c2c(oc(-c3ccc(C)c(Cl)c3)cc2=O)C(CC)(CC)C1=O | 39 µM | 18 | 2.15 µM |  |  |  | 
12 | CCC1=C(O)c2c(oc(-c3ccc(Br)cc3)cc2=O)C(CC)(CC)C1=O | > 48.1 µM | 3 | 15.7 µM |  |  |  | 
13 | CCCCc1ccc(-c2cc(=O)c3c(o2)C(CC)(CC)C(=O)C(CC)=C3O)cc1 | 111 µM | 3 | 37 µM |  |  |  | 
14 | CCC1=C(O)c2c(oc(-c3cccc(OC(F)(F)F)c3)cc2=O)C(CC)(CC)C1=O | > 47.4 µM | >5 | 9.95 µM |  |  |  | 
15 | CCC1=C(O)c2c(oc(-c3cccc(C(F)(F)F)c3)cc2=O)C(CC)(CC)C1=O | 35.7 µM | 6.6 | 5.42 µM |  |  |  | 
16 | CCC1=C(O)c2c(oc(-c3cc(OC)cc(OC)c3)cc2=O)C(CC)(CC)C1=O | 45.2 µM | 14 | 3.27 µM |  |  |  | 
17 | CCC1=C(O)c2c(oc(-c3ccc(F)c(C)c3)cc2=O)C(CC)(CC)C1=O | 40.5 µM | 24 | 1.62 µM |  |  |  | 
18 | CCC1=C(O)c2c(oc(-c3ccc(C)cc3C)cc2=O)C(CC)(CC)C1=O | 41.2 µM | 5 | 8.52 µM |  |  |  | 
19 | CCC1=C(O)c2c(oc(-c3cc(C)c(OC)cc3C)cc2=O)C(CC)(CC)C1=O | 36.6 µM | 5 | 7.58 µM |  |  |  | 

Row | SMILES | EC50 (KB) | Ratio ED50 [1] | EC50 [2] | GI50 [3] | GI50 [4] | inhibition (KBVIN) | RatioGI50 (Hep 3B2)
20 | CCC1=C(O)c2c(oc(-c3ccccc3C(F)(F)F)cc2=O)C(CC)(CC)C1=O | 45.6 µM | 1 | 43.1 µM |  |  |  | 
21 | CCC1=C(O)c2c(oc(-c3ccccc3C)cc2=O)C(CC)(CC)C1=O [6,8,8-TRIETHYL-2-METHYL DESMOSDUMOTIN B] | 40.9 µM | 17 | 2.41 µM |  |  |  | 
22 | CCC1=C(O)c2c(oc(-c3ccc(C(F)(F)F)cc3)cc2=O)C(CC)(CC)C1=O | 35.7 µM | 3.5 | 10.3 µM |  |  |  | 
23 | CCC1=C(O)c2c(oc(-c3cc(C)ccc3F)cc2=O)C(CC)(CC)C1=O | 47.3 µM | 15 | 3.24 µM |  |  |  | 
24 | CCC1=C(O)c2c(oc(-c3cc(OC)c(OC)c(OC)c3)cc2=O)C(CC)(CC)C1=O | 46.7 µM | 8 | 5.6 µM |  |  |  | 
25 | CCC1=C(O)c2c(oc(-c3ccc(C)cc3)cc2=O)C(CC)(CC)C1=O [6,8,8-TRIETHYL-4-METHYL DESMOSDUMOTIN B] | 39.2 µM | 460 | 0.08 µM | 7.31 µM | 0.35 µM | Active | 21
26 | CCC1=C(O)c2c(oc(-c3cccc(C)c3)cc2=O)C(CC)(CC)C1=O | 49.7 µM | 14 | 3.69 µM |  |  |  | 
27 | CCCc1ccc(-c2cc(=O)c3c(o2)C(CC)(CC)C(=O)C(CC)=C3O)cc1 | > 53 µM | >4 | 12.2 µM |  |  |  | 
28 | CCC1=C(O)c2c(oc(-c3ccccc3F)cc2=O)C(CC)(CC)C1=O | > 56.2 µM | >14 | 3.93 µM |  |  |  | 
29 | CCC1=C(O)c2c(oc(-c3ccc(F)cc3)cc2=O)C(CC)(CC)C1=O | 33 µM | 18 | 1.85 µM |  |  |  | 
30 | CCOc1ccc(-c2cc(=O)c3c(o2)C(CC)(CC)C(=O)C(CC)=C3O)cc1 | > 52.4 µM | >7 | 7.54 µM |  |  |  | 
31 | CC[C@]1(O)C[C@H]2CN(CCc3c([nH]c4ccccc34)[C@@](C(=O)OC)(c3cc4c(cc3OC)N(C=O)[C@H]3[C@@](O)(C(=O)OC)[C@H](OC(C)=O)[C@]5(CC)C=CCN6CC[C@]43[C@@H]65)C2)C1 [VINCRISTINE] |  |  |  | 0.0029 µM | 6.86 µM |  | 
32 | CCC1=C(O)c2c(oc(-c3ccc(OC(F)(F)F)cc3)cc2=O)C(CC)(CC)C1=O | 36.5 µM | 4 | 9.95 µM |  |  |  | 
33 | CCC1=C(O)c2c(oc(-c3cccc(F)c3)cc2=O)C(CC)(CC)C1=O | > 56.2 µM | >18 | 3.09 µM |  |  |  | 
34 | CCC1=C(O)c2c(oc(-c3cc(C)cc(C)c3)cc2=O)C(CC)(CC)C1=O | 45.5 µM | 100 | 0.45 µM |  |  |  | 
35 | CCC1=C(O)c2c(oc(-c3ccc(C)c(C)c3)cc2=O)C(CC)(CC)C1=O | 35.5 µM | 50 | 0.71 µM |  |  |  | 
36 | CCC1=C(O)c2c(oc(-c3ccc(C(C)(C)C)cc3)cc2=O)C(CC)(CC)C1=O | 29.3 µM | 2 | 17.4 µM |  |  |  | 
37 | CCC1=C(O)c2c(oc(-c3ccc(OC)c(C)c3)cc2=O)C(CC)(CC)C1=O | 28.5 µM | 273 | 0.1 µM |  |  |  | 

Further lines, with some results ahead:

Row | EC50 (KB) | SMILES | Ratio ED50 [1] | EC50 [2] | GI50 [3] | GI50 [4] | inhibition (KBVIN) | RatioGI50 (Hep 3B2)
38 | 18.3 µM | CCC1=C(O)c2c(oc(-c3cc(C)c(O)c(C)c3)cc2=O)C(CC)(CC)C1=O | 2 | 8.9 µM |  |  |  | 
39 | 3.1 µM | CCC1=C(O)c2c(oc(-c3cccc(C)c3C)cc2=O)C(CC)(CC)C1=O | 4 | 0.85 µM |  |  |  | 
40 | 14.5 µM | CCC1=C(O)c2c(oc(-c3cc(C)ccc3C)cc2=O)C(CC)(CC)C1=O | 4 | 3.41 µM |  |  |  | 
41 | 10 µM | CCC1=C(O)c2c(oc(-c3ccc(O)c(O)c3)cc2=O)C(CC)(CC)C1=O | 2 | 5.41 µM |  |  |  | 
42 | 20.9 µM | CCC1=C(O)c2c(oc(-c3ccc(OC)cc3C)cc2=O)C(CC)(CC)C1=O | 8 | 2.62 µM |  |  |  | 
43 | 9.4 µM | CCC1=C(O)c2c(oc(-c3ccc(OC)c(OC)c3OC)cc2=O)C(CC)(CC)C1=O | 6 | 1.57 µM |  |  |  | 
44 | 8.2 µM | CCC1=C(O)c2c(oc(-c3cc(C)c(C)cc3C)cc2=O)C(CC)(CC)C1=O | 2 | 4.37 µM |  |  |  | 
45 | 8.13 µM | CCC1=C(O)c2c(oc(-c3ccc(C(C)C)cc3)cc2=O)C(CC)(CC)C1=O |  | 1.08 µM |  |  |  | 
46 | 14.7 µM | CCC1=C(O)c2c(oc(-c3ccc(OC)c(OC)c3)cc2=O)C(CC)(CC)C1=O | 15 | 1 µM |  |  |  | 
47 | 17.7 µM | CCC1=C(O)c2c(oc(-c3ccc(OC)cc3)cc2=O)C(CC)(CC)C1=O | 26 | 0.68 µM |  |  |  | 
48 | 21.9 µM | CCC1=C(O)c2c(oc(-c3ccc(CC)cc3)cc2=O)C(CC)(CC)C1=O [6,8,8-TRIETHYL-4-ETHYL DESMOSDUMOTIN B] | 320 | 0.07 µM | 6.09 µM | 0.72 µM | Active | 8.5
49 | 8.8 µM | CCC1=C(O)c2c(oc(-c3cc(OC)ccc3OC)cc2=O)C(CC)(CC)C1=O | 4 | 2.51 µM |  |  |  | 
50 | 20.6 µM | CCC1=C(O)c2c(oc(-c3ccc(O)cc3)cc2=O)C(CC)(CC)C1=O | 1 | 20.6 µM |  |  |  | 
51 | 6.5 µM | CCC1=C(O)c2c(oc(-c3ccc(O)c(C)c3C)cc2=O)C(CC)(CC)C1=O | 2 | 2.75 µM |  |  |  | 
52 | 21.8 µM | CCC1=C(O)c2c(oc(-c3cc(Cl)c(OC)c(OC)c3)cc2=O)C(CC)(CC)C1=O | 3 | 8.4 µM |  |  |  | 
53 | 5.43 µM | CCC1=C(O)c2c(oc(-c3ccc(OC)c(C)c3C)cc2=O)C(CC)(CC)C1=O | 20 | 0.28 µM |  |  |  | 
54 | 13.3 µM | CCC1=C(O)c2c(oc(-c3cccc(OC)c3)cc2=O)C(CC)(CC)C1=O | 11 | 1.22 µM |  |  |  | 
55 | 24.9 µM | CCC1=C(O)c2c(oc(-c3ccc(OC)c(Cl)c3)cc2=O)C(CC)(CC)C1=O | 18 | 1.37 µM |  |  |  | 
